# Measurements from ChEMBL document CHEMBL3286172, “Exploring the role of 2-chloro-6-fluoro substitution in 2-alkylthio-6-benzyl-5-alkylpyrimidin-4(3H)-ones: effects in HIV-1-infected cells and in HIV-1 reverse transcriptase enzymes” (J Med Chem, 2014).
# How the values were obtained:
# [1] = test system: Human immunodeficiency virus 1; assay: Antiviral activity against wild type HIV-1 NL4-3 infected in human MT4 cells assessed as inhibition of virus-induced cytopathic effect by MTT method; type: functional, organism-based; conditions: Human immunodeficiency virus 1, NL4-3, MT4
# In short: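 MT-4 lymphoid cells infected with wild-type HIV-1 NL4-3 while exposed to a range of drug concentrations. Viable cells counted by tetrazolium (MTT) colorimetry at day 5 post-infection. Means of at least two experiments.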
# [2] = test system: Human immunodeficiency virus 1; assay: Fold resistance, ratio of EC50 for HIV-1 harboring NNTRI-resistant reverse transcriptase K103N mutant infected in human MT4 cells to EC50 for wild type HIV-1 NL4-3 infected in human MT4 cells; type: functional
# [3] = Selectivity index, ratio of CC50 for human MT4 cells to EC50 for wild type HIV-1 NL4-3 infected in human MT4 cells; type: toxicity, cell-based; conditions: read-out: Ratio CC50/EC50
# In short: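 Ratio of CC50 to EC50, both from MTT readings in MT-4 cells at day 5. CC50 was taken in mock-infected cells and EC50 in cells infected with wild-type NL4-3. Values are means of at least two experiments.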
# [4] = test system: Human immunodeficiency virus 1; assay: Antiviral activity against HIV-1 harboring NNTRI-resistant reverse transcriptase Y188L mutant infected in human MT4 cells assessed as inhibition of virus-induced cytopathic effect by MTT method; type: functional, organism-based; conditions: Human immunodeficiency virus 1, MT4
# In short: (§1)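 MT-4 lymphoid cells infected with HIV-1 carrying RT K103N, Y181C or Y188L, with a range of drug concentrations present. Viable cells counted by MTT colorimetric assay at day 5 post-infection. […] Highest concentration tested was limited by precipitation in culture medium. Means of at least two experiments.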
# [5] = test system: Human immunodeficiency virus 1; assay: Antiviral activity against HIV-1 harboring NNTRI-resistant reverse transcriptase Y181C mutant infected in human MT4 cells assessed as inhibition of virus-induced cytopathic effect by MTT method; type: functional, organism-based; conditions: Human immunodeficiency virus 1, MT4; in short: as §1
# [6] = test system: Human immunodeficiency virus 1; assay: Antiviral activity against HIV-1 harboring NNTRI-resistant reverse transcriptase K103N mutant infected in human MT4 cells assessed as inhibition of virus-induced cytopathic effect by MTT method; type: functional, organism-based; conditions: Human immunodeficiency virus 1, MT4
# [7] = test system: Human immunodeficiency virus 1; assay: Fold resistance, ratio of EC50 for HIV-1 harboring NNTRI-resistant reverse transcriptase Y181C mutant infected in human MT4 cells to EC50 for wild type HIV-1 NL4-3 infected in human MT4 cells; type: functional
# In short: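 MT-4 cells infected with HIV-1 mutant (K103N or Y181C) or wild-type NL4-3, with drug present. […] Fold resistance is the mutant EC50 divided by the wild-type NL4-3 EC50. EC50 values are means of at least two experiments.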
# [8] = Cytotoxicity against human MT4 cells assessed as induction of cell death by MTT method; type: cell-based
# In short: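 Mock-infected MT-4 cells exposed to a range of drug concentrations. Viability read by MTT colorimetry at day 5. […] Top concentration was limited where compound precipitated in the culture medium. Means of at least two experiments.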
# [9] = test system: Human immunodeficiency virus 1; assay: Fold resistance, ratio of ID50 for HIV-1 recombinant NNTRI-resistant reverse transcriptase L100I mutant to ID50 for wild type HIV-1 recombinant reverse transcriptase
# In short: (§2)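 Recombinant wt or mutant HIV-1 RT, purified to >95%, at 2-4 nM. RNA-dependent DNA polymerase activity with 0.5 µg poly(rA)/oligo(dT)10:1 (0.3 µM 3'-OH ends), 10 µM [3H]-dTTP and 8% final DMSO. Incorporation was sampled at 2-min intervals. ID50 came from fitting to a fully non-competitive model. Ratio is ID50 mutant/ID50 wt. Means of at least three experiments.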
# [10] = test system: Human immunodeficiency virus 1; assay: Fold resistance, ratio of ID50 for HIV-1 recombinant NNTRI-resistant reverse transcriptase K103N mutant to ID50 for wild type HIV-1 recombinant reverse transcriptase; in short: as §2
# [11] = test system: Human immunodeficiency virus type 1 reverse transcriptase (Human immunodeficiency virus 1), Q72547 [K103N]
# [12] = test system: Human immunodeficiency virus type 1 reverse transcriptase (Human immunodeficiency virus 1), Q72547 [L100I]
# [13] = molecular target: Human immunodeficiency virus type 1 reverse transcriptase (Human immunodeficiency virus 1) (UniProt Q72547)
# [14] = test system: Human immunodeficiency virus 1; assay: Fold resistance, ratio of EC50 for HIV-1 harboring NNTRI-resistant reverse transcriptase Y188L mutant infected in human MT4 cells to EC50 for wild type HIV-1 NL4-3 infected in human MT4 cells; type: functional
# In short: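 HIV-1 NL4-3 (wt) or Y188L mutant infection of MT-4 cells across a range of drug concentrations. Viable cells were counted by MTT at day 5 post-infection. […] Fold resistance is mutant EC50 over wt EC50. Means of at least two experiments.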
# [15] = test system: Human immunodeficiency virus 1; assay: Fold resistance, ratio of ID50 for HIV-1 recombinant NNTRI-resistant reverse transcriptase Y181I mutant to ID50 for wild type HIV-1 recombinant reverse transcriptase
# In short: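 RNA-dependent DNA polymerase activity with 0.5 µg poly(rA)/oligo(dT)10:1 (0.3 µM 3'-OH ends), 10 µM [3H]-dTTP and 8% final DMSO. Incorporation was sampled at 2-min intervals. ID50 came from fitting to a fully non-competitive model. Means of at least three experiments.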
SMILES,EC50 [1] [nM],Ratio EC50 [2],selectivity ratio [3],EC50 [4] [nM],EC50 [5] [nM],EC50 [6] [nM],Ratio EC50 [7],CC50 [8] [nM],Ratio [9],Ratio [10],ID50 [11] [nM],ID50 [12] [nM],ID50 [13] [nM],Ratio EC50 [14],Ratio [15]
CCCSc1nc(Cc2c(F)cccc2Cl)cc(=O)[nH]1,260,72,> 308,> 80000,8200,18800,31,> 80000,–,–,–,–,–,–,–
CC[C@H](C)Sc1nc([C@@H](C)c2c(F)cccc2Cl)cc(=O)[nH]1,144,53,> 507,> 73300,> 73300,7640,–,> 73000,4,–,–,–,–,–,–
CC[C@@H](C)Sc1nc([C@@H](C)c2c(F)cccc2Cl)cc(=O)[nH]1,47,118,> 1110,> 51600,13200,5560,281,> 52000,4,365,–,–,–,–,–
CC[C@@H](C)Sc1nc([C@H](C)c2c(F)cccc2Cl)c(C)c(=O)[nH]1,0.06,–,–,390,87,15,–,> 70400,41,101,–,–,–,–,–
CC[C@@H](C)Sc1nc([C@@H](C)c2c(F)cccc2Cl)c(C)c(=O)[nH]1,1.4,–,–,3300,890,150,–,> 70400,37,69,–,–,–,–,–
CC[C@H](C)Sc1nc([C@@H](C)c2c(F)cccc2Cl)c(C)c(=O)[nH]1,3660,–,–,> 47000,> 47000,> 47000,–,> 47000,0.2,–,–,–,–,–,–
CCC(c1nc(SC(C)C)[nH]c(=O)c1C)c1c(F)cccc1F (racemic),4,132,> 7500,270,750,530,187,> 30000,–,–,310,210,4,67,–
CCC(C)Sc1nc(C(CC)c2c(F)cccc2F)c(C)c(=O)[nH]1 (racemic),0.8,250,> 3750,900,300,200,375,> 3000,–,–,140,48,6,1125,–
CCC(c1nc(SC2CCCC2)[nH]c(=O)c1C)c1c(F)cccc1F (racemic),11,91,2730,1600,1100,1000,100,30000,–,–,380,110,5,145,–
CC(C)Sc1nc(C(C)c2c(F)cccc2Cl)cc(=O)[nH]1 (racemic),2,550,> 37500,30700,7500,1100,3750,> 75000,–,–,1300,340,8,15350,–
CCCSc1nc(C(C)c2c(F)cccc2Cl)cc(=O)[nH]1 (racemic),3,297,> 25000,7900,2300,890,767,> 75000,–,–,1300,500,8,2633,–
CCCCSc1nc(C(C)c2c(F)cccc2Cl)cc(=O)[nH]1 (racemic),0.3,–,–,5600,3900,1100,–,> 73000,60,220,2200,600,10,–,–
CC(c1cc(=O)[nH]c(SC2CCCC2)n1)c1c(F)cccc1Cl (racemic),0.3,3000,> 237000,> 71000,3000,900,10000,> 71000,–,–,1800,1100,15,–,–
CCCSc1nc(C(CC)c2c(F)cccc2Cl)c(C)c(=O)[nH]1 (racemic),26,81,> 115,> 3000,2800,2100,108,> 3000,48,126,630,240,5,–,700
CCCCSc1nc(C(C)c2c(F)cccc2F)c(CC)c(=O)[nH]1 (racemic),57,–,> 53,> 3000,> 3000,> 3000,–,> 3000,93,130,390,280,3,–,1000
CCc1c(C(C)c2c(F)cccc2F)nc(SC2CCCC2)[nH]c1=O (racemic),160,–,> 19,> 3000,> 3000,> 3000,–,> 3000,65,100,200,130,2,–,900
CCCSc1nc(C(CC)c2c(F)cccc2F)c(C)c(=O)[nH]1 (racemic),12,–,> 250,> 3000,> 3000,> 3000,–,> 3000,37,70,420,220,6,–,600
CC[C@H](C)Sc1nc([C@H](C)c2c(F)cccc2Cl)cc(=O)[nH]1 (racemic),11,111,> 3540,7400,1240,1220,113,> 39000,24,229,–,–,–,673,–
CC[C@H](C)Sc1nc([C@H](C)c2c(F)cccc2Cl)c(C)c(=O)[nH]1 (racemic),43900,–,–,> 70000,64000,> 70000,–,> 70400,0.1,–,–,–,–,–,–
CCC(C)Sc1nc(O)c(C)c(C(C)c2c(F)cccc2F)n1 (racemic),0.9,122,> 3330,> 3000,71,110,79,> 3000,–,–,1700,670,31,–,–
Cc1c(O)nc(SC(C)C)nc1C(C)c1c(F)cccc1F (racemic),1,270,–,> 3000,120,270,120,–,–,–,580,280,3,–,–
